What was measured:
HERC2ZZ = biological target: T1, HERC2ZZ (Homo sapiens, UniProt O95714); test: NMR titration; type: binding; settings: 0.1 mM 15N-labeled HERC2ZZ, 20 mM Tris pH 6.8, 100 mM NaCl, 298K
T1 sequence (O95714 2702-2755): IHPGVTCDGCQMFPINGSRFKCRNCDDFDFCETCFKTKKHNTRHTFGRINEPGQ
In short: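 Human HERC2ZZ (aa 2702-2755, plus an extra C-terminal Trp) was expressed in BL21(DE3) RIL in minimal medium with 15NH4Cl and 0.05 mM ZnCl2, induced with 0.2 mM IPTG for 20 h at 16 °C. The His8-SUMO tag was removed with Ulp1, followed by size exclusion. Sample also held 2-5 mM DTT and 10% D2O.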

HERC2ZZ D2709A = test: NMR titration; type: binding, human; settings: 15N-labeled D2709A HERC2ZZ, 20 mM Tris pH 6.8, 100 mM NaCl, 298K; Figures 3G, 3H, S9

Row | exchange regime of CSPs in HERC2ZZ on the NMR timescale (HERC2ZZ) | Compound | CSPs in HERC2ZZ upon addition of free alanine amino acid (HERC2ZZ; 50-fold excess of alanine, Figure S5) | interaction with SUMO1 ligand upon D2709A substitution (NMR titration) (HERC2ZZ D2709A)
1 | – | C[C@H](N)C(=O)O [alanine, reference compound] | no CSPs | –
2 | intermediate exchange regime | SUMO1FL: full-length SUMO1 protein | – | abolished

Reference: PMC11537069 (Structure (London, England : 1993), 2020)
